Converted amounts (≈) assume the structure as drawn. The source made the active and inactive calls. The rule behind the calls is not given here.
Legend:
Staphylococcus aureus [1] = test: Antibacterial activity against methicillin resistant Staphylococcus aureus MFBF 10679 after 18 hrs by serial microdilution broth assay; type: functional; settings: MFBF 10679, 18 h
In short: (§1)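 EUCAST-based broth microdilution in Mueller-Hinton broth. Glycerol stock cultures grown in trypticase soy broth 18 h at 37 °C; inoculum in PBS pH 7.4 at 0.5 McFarland, diluted 1:10 in broth. Compounds from DMSO stocks, 1000 to 0.78125 µg/ml; 18 h aerobic, 35 °C, dark. TTC 0.5 mg/ml added, 3 h, then HCl/isopropanol, A490. MIC = lowest concentration giving 50% inhibition vs untreated; duplicates, averaged.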

Glycine max = test: Inhibition of soybean LOX assessed as reduction in conversion of sodium linoleate to 13-hydroperoxylinoleic acid at 1 x 10^-4 M relative to control
In short: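 Soybean lipoxygenase incubated at room temperature with sodium linoleate (0.1 mM) and test compound (DMSO stocks); formation of 13-hydroperoxylinoleic acid read at 234 nm. Single-point screening at 1 × 10^-4 M; IC50 from several concentrations. At least triplicate.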

[2] = Hemolytic activity against human RBC at 100 ug/ml after 1 hr relative to control; type: ADME, cell-based, Erythrocyte; settings: red blood cells (RBC), read-out: Activity
Bacillus cereus = test: Antibacterial activity against Bacillus cereus ATCC 11778 after 18 hrs by serial microdilution broth assay; type: functional; settings: ATCC 11778, 18 h
In short: (§2)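 Broth microdilution MIC per EUCAST for aerobic bacteria in Mueller-Hinton broth, serial dilution 1000 to 0.78125 µg/ml from 10 mg/ml DMSO stocks. Inoculum from trypticase soy broth cultures (18 h, 37 °C), set to 0.5 McFarland in PBS pH 7.4, diluted 1:10. 18 h aerobic incubation at 35 °C in dark, then TTC 0.5 mg/ml for 3 h, HCl-isopropanol, A490. MIC = lowest concentration giving 50% inhibition versus untreated; duplicates.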

[3] = Growth inhibition of human SW620 cells after 72 hrs by MTT assay; type: functional, cell-based; settings: SW-620, 72 h
In short: (§3)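 Modified NCI DTP protocol: cells in DMEM with 10% FBS, 2 mM glutamine, antibiotics, 37 °C, 5% CO2; seeded 1 × 10^4 to 3 × 10^4 cells/ml on day 0, exposed to five 10-fold dilutions (10^-8 to 10^-4 M) for 72 h; solvent control. MTT read-out; quadruplicate points in three experiments; IC50 by linear regression of growth percentages bracketing 50%.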

[4] = Growth inhibition of human CEM cells after 72 hrs by MTT assay; type: functional, cell-based; settings: CCRF-CEM
Staphylococcus aureus [5] = test: Antibacterial activity against methicillin sensitive Staphylococcus aureus ATCC 25213 after 18 hrs by serial microdilution broth assay; type: functional; settings: ATCC 25213, 18 h; in short: as §2
[6] = Antioxidant activity assessed as DPPH radical scavenging activity at 100 uM after 20 mins relative to control; type: functional
In short: (§4)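 Compound in DMSO added to DPPH in absolute ethanol, 0.1 mM final; absorbance at 517 nm after 20 and 60 min at room temperature. At least triplicate.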

Escherichia coli = test: Antibacterial activity against Escherichia coli ATCC 10535 after 18 hrs by serial microdilution broth assay; type: functional; settings: ATCC 10535, 18 h; in short: as §2
[7] = Growth inhibition of human MIAPaCa2 cells after 72 hrs by MTT assay; type: functional, cell-based; settings: MIA PaCa-2, 72 h
[8] = Growth inhibition of mouse L1210 cells after 72 hrs by MTT assay; type: functional, cell-based; settings: L1210, 72 h
Bacillus spizizenii = test: Antibacterial activity against Bacillus subtilis ATCC 6633 after 18 hrs by serial microdilution broth assay; type: functional; settings: ATCC 6633, 18 h; in short: as §2
Enterococcus faecalis [9] = test: Antibacterial activity against vancomycin susceptible Enterococcus faecalis ATCC 29212 after 18 hrs by serial microdilution broth assay; type: functional; settings: ATCC 29212, 18 h; in short: as §2
[10] = Antioxidant activity assessed as inhibition of AAPH-induced linoleic acid lipid peroxidation at 1 x 10^-4 M by UV-absorbance method relative to control; type: functional
In short: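 Linoleic acid peroxidation: 16 mM sodium linoleate dispersion in 0.05 M phosphate buffer pH 7.4 at 37 °C under air, initiated by AAPH (40 mM solution); compound at 1 × 10^-4 M; oxidation followed at 234 nm. At least triplicate.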

Candida albicans = test: Antifungal activity against Candida albicans ATCC 90028 after 18 hrs by serial microdilution broth assay; type: functional; settings: ATCC 90028, 18 h
In short: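 Yeast microdilution in RPMI 1640 with glutamine plus 2% glucose, 1000 to 0.78125 µg/ml from 10 mg/ml DMSO stocks. Growth read with XTT (10 mg/ml) mixed 7:1 with menadione (1 mg/ml in acetone), absorbance at 540 nm. MIC taken as lowest concentration giving 50% growth inhibition versus untreated cells; tests in duplicate.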

Staphylococcus aureus [11] = test: Antibacterial activity against methicillin sensitive Staphylococcus aureus ATCC 25923 after 18 hrs by serial microdilution broth assay; type: functional; settings: ATCC 25923, 18 h; in short: as §1
Pseudomonas aeruginosa [12] = test: Antibacterial activity against multi-drug resistant Pseudomonas aeruginosa MFBF after 18 hrs by serial microdilution broth assay; type: functional; in short: as §1
Staphylococcus aureus [13] = test: Antibacterial activity against Staphylococcus aureus ATCC 6538 after 18 hrs by serial microdilution broth assay; type: functional; settings: ATCC 6538, 18 h; in short: as §2
[14] = Growth inhibition of human HeLa cells after 72 hrs by MTT assay; type: functional, cell-based
Enterococcus faecalis [15] = test: Antibacterial activity against vancomycin resistant Enterococcus faecalis MFBF 11419 after 18 hrs by serial microdilution broth assay; type: functional; settings: MFBF 11419, 18 h; in short: as §1
[16] = Growth inhibition of human Molt4/C8 cells after 72 hrs by MTT assay; type: functional, cell-based; settings: MOLT-4, 72 h
Pseudomonas aeruginosa [17] = test: Antibacterial activity against Pseudomonas aeruginosa ATCC 9027 after 18 hrs by serial microdilution broth assay; type: functional; settings: ATCC 9027, 18 h; in short: as §1
[18] = Antioxidant activity assessed as DPPH radical scavenging activity at 100 uM after 60 mins relative to control; type: functional; in short: as §4
[19] = Growth inhibition of human MCF7 cells after 72 hrs by MTT assay; type: functional, cell-based; settings: MCF7, 72 h; in short: as §3
[20] = Cytotoxicity against HEK cells assessed as reduction in cell viability at 6.25 to 100 ug/ml after 24 hrs by MTT assay; type: toxicity, cell-based; settings: human, hek293, 24 h
In short: (§5)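 HEK 293 cells, 5 × 10^3 per well, treated next day for 24 h with compound (range within 200 to 1.5625 µg/ml). MTT 0.5 mg/ml in DMEM/10% FBS, 4 h at 37 °C, 5% CO2; formazan in DMSO, A570. Viability as percent of untreated control; triplicates, three independent experiments.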

Staphylococcus aureus [21] = test: Antibacterial activity against methicillin resistant Staphylococcus aureus MFBF 10682 after 18 hrs by serial microdilution broth assay; type: functional; settings: MFBF 10682, 18 h; in short: as §1
[22] = Growth inhibition of human NCI-H460 cells after 72 hrs by MTT assay; type: functional, cell-based; settings: NCI-H460, 72 h; in short: as §3
Bacillus pumilus = test: Antibacterial activity against Bacillus pumilus NCTC 8241 after 18 hrs by serial microdilution broth assay; type: functional; settings: NCTC 8241, 18 h; in short: as §2
Pseudomonas aeruginosa [23] = test: Antibacterial activity against Pseudomonas aeruginosa ATCC 27853 after 18 hrs by serial microdilution broth assay; type: functional; settings: ATCC 27853, 18 h; in short: as §2
[24] = Cytotoxicity against HEK cells assessed as reduction in cell viability at 3.125 to 25 ug/ml after 24 hrs by MTT assay; type: toxicity, cell-based; settings: human, hek293, 24 h; in short: as §5
MCF7 [25] = test: Potency index, ratio of ciplatin IC50 to compound IC50 for human MCF7 cells; type: functional
[26] = Cell cycle arrest in human MCF7 cells assessed as decrease in G1 population at 0.31 uM after 24 hrs by propidium iodide staining based flow cytometry; type: functional
In short: (§6)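 MCF-7 grown in EMEM with 10% FBS, L-glutamine, pyruvate, insulin; treated 0.31 µM for 24 h, DMSO (0.022%) vehicle control. Cells ethanol-fixed (70%, 24 h, -20 °C), RNase A 20 µg/ml 30 min 37 °C, PI 5.5 µg/ml 10 min dark; 20 000 cells by flow cytometry; G1, S, G2/M fractions; three independent experiments, Newman-Keuls test.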

MCF7 [27] = test: Induction of apoptosis in human MCF7 cells assessed as increase in number of late apoptotic/necrotic cells at 0.31 uM after 72 hrs by Annexin-V FITC/propidium iodide staining based flow cytometry; type: functional, cell-based
In short: (§7)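 MCF-7 treated 0.31 µM for 72 h, DMSO control. Washed cells at 1 × 10^6 per 100 µl Annexin V binding buffer, stained FITC Annexin V plus PI 15 min room temperature in dark; 10 000 cells by flow cytometry (ex 488, em 530/580 nm). Viable, early apoptotic, late apoptotic/necrotic and necrotic fractions; three experiments, Duncan test.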

MCF7 [28] = test: Induction of apoptosis in human MCF7 cells assessed as increase in number of necrotic cells at 0.31 uM after 72 hrs by Annexin-V FITC/propidium iodide staining based flow cytometry; type: functional, cell-based; in short: as §7
MCF7 [29] = test: Induction of apoptosis in human MCF7 cells assessed as increase in cleaved PARP-1 expression at 0.31 uM after 72 hrs by immunoblot method; type: functional, cell-based
In short: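 MCF-7 treated at 0.31 µM for up to 72 h, controls DMSO and 1 µM doxorubicin. Lysates (CelLytic M with protease inhibitors), BCA quantification; 5 µg protein on 4-20% gels, nitrocellulose transfer, milk block; anti-PARP-1 (1:1000), GAPDH loading control (1:5000) overnight 4 °C, HRP anti-rabbit 1:2000, ECL detection; three independent experiments.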

[30] = Cell cycle arrest in human MCF7 cells assessed as increase in G2/M population at 0.31 uM after 24 hrs by propidium iodide staining based flow cytometry; type: functional; in short: as §6
[31] = Growth inhibition of human MCF7 cells by alamar blue assay; type: functional

| Structure (SMILES) | MIC50 (Staphylococcus aureus [1]) [µg/mL] | inhibition (Glycine max) [%] | hemolysis at 1 h, 100 ug/ml [2] [%] | MIC50 (Bacillus cereus) [µg/mL] | IC50 [3] [µM] | IC50 [4] [µM] | MIC50 (Staphylococcus aureus [5]) [µg/mL] | Activity [6] [%] | MIC50 (Escherichia coli) [µg/mL] | IC50 [7] [µM] | IC50 [8] [µM] | MIC50 (Bacillus spizizenii) [µg/mL] | MIC50 (Enterococcus faecalis [9]) [µg/mL] | inhibition [10] [%] | MIC50 (Candida albicans) [µg/mL] | MIC50 (Staphylococcus aureus [11]) [µg/mL] | IC50 [14] [µM] | IC50 [16] [µM] | IC50 [19] [µM] | IC50 [22] [µM] | other results |
| --- | --- | --- | --- | --- | --- | --- | --- | --- | --- | --- | --- | --- | --- | --- | --- | --- | --- | --- | --- | --- | --- |
| COc1cc(NC(C)CCCNC(=O)Nc2cccc(O)c2)c2ncccc2c1 (stereo not given) | 100 (≈ 254 µM) | 50.8 | < 1 | 50 (≈ 127 µM) | 27 | 32 | 50 (≈ 127 µM) | 48.6 | 100 (≈ 254 µM) | 46 | 25 | 50 (≈ 127 µM) | > 100 | 66.9 | > 100 | 50 (≈ 127 µM) | 48 | 24 | 11 | 25 | MIC50 (Pseudomonas aeruginosa [12]): 100 µg/mL (≈ 254 µM); MIC50 (Staphylococcus aureus [13]): 20 µg/mL (≈ 50.7 µM); MIC50 (Enterococcus faecalis [15]): > 100 µg/mL; MIC50 (Pseudomonas aeruginosa [17]): 100 µg/mL (≈ 254 µM); Activity [18]: 52.3%; Activity [20]: Non-Toxic; MIC50 (Staphylococcus aureus [21]): 50 µg/mL (≈ 127 µM); MIC50 (Bacillus pumilus): 12.5 µg/mL (≈ 31.7 µM); MIC50 (Pseudomonas aeruginosa [23]): 50 µg/mL (≈ 127 µM) |
| COc1cc(NC(C)CCCNC(=O)Nc2cc(C(F)(F)F)cc(C(F)(F)F)c2)c2ncccc2c1 (stereo not given) | > 100 | 42.3 | < 1 | 100 (≈ 194 µM) | 3.9 | 4.1 | 12.5 (≈ 24.3 µM) | 51.7 | > 100 | 4.7 | 3.5 | > 100 | > 100 | 90.2 | > 100 | 6.3 (≈ 12.2 µM) | 3.1 | 12 | 1.6 | 8.3 | Activity [24]: Toxic; MIC50 (Pseudomonas aeruginosa [12]): > 100 µg/mL; MIC50 (Staphylococcus aureus [13]): 1.6 µg/mL (≈ 3.11 µM); MIC50 (Enterococcus faecalis [15]): > 100 µg/mL; MIC50 (Pseudomonas aeruginosa [17]): 100 µg/mL (≈ 194 µM); Activity [18]: 55.2%; MIC50 (Staphylococcus aureus [21]): > 100 µg/mL; MIC50 (Bacillus pumilus): 12.5 µg/mL (≈ 24.3 µM); MIC50 (Pseudomonas aeruginosa [23]): 12.5 µg/mL (≈ 24.3 µM) |
| COc1cc(NC(C)CCCNC(=O)NNC(=O)Nc2ccc(F)cc2)c2ncccc2c1 (stereo not given) |  | 31.9 |  |  | > 100 | 118 |  | 7.6 |  | ≥ 250 | 104 |  |  |  |  |  | ≥ 250 | ≥ 250 | 0.31 | > 100 | Ratio IC50 (MCF7 [25]): 42; Activity [26]: Active; Activity (MCF7 [27]): Active; Activity (MCF7 [28]): Active; Activity (MCF7 [29]): Active; Activity [30]: Active |
| COc1cccc2c1C(=O)c1c(O)c3c(c(O)c1C2=O)C[C@@](O)(C(=O)CO)C[C@@H]3O[C@H]1C[C@H](N)[C@H](O)[C@H](C)O1 [DOXORUBICIN] |  |  |  |  |  |  |  |  |  |  |  |  |  |  |  |  |  |  |  |  | IC95 [31]: 1 µM |
